# Active and inactive are the calls of the source. The rule behind the calls is not given here.
# What was measured:
# [1] = molecular target: T1, Bifunctional purine biosynthesis protein ATIC (Homo sapiens, UniProt P31939); test: In vitro inhibitory activity against Aminoimidazole carboxamide ribonucleotide transformylase pre-incubated for 12 hr at 250 uM; Not active.
# How it was run: (§1)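 The AICAR Tfase assay solution was pre-incubated with inhibitor (250 µM, or 25 µM where the line states) for 12 h at room temperature. The reaction was then started by adding AICAR, and enzyme inhibition was measured.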
# Target sequence in this assay (P31939 whole entry, looked up): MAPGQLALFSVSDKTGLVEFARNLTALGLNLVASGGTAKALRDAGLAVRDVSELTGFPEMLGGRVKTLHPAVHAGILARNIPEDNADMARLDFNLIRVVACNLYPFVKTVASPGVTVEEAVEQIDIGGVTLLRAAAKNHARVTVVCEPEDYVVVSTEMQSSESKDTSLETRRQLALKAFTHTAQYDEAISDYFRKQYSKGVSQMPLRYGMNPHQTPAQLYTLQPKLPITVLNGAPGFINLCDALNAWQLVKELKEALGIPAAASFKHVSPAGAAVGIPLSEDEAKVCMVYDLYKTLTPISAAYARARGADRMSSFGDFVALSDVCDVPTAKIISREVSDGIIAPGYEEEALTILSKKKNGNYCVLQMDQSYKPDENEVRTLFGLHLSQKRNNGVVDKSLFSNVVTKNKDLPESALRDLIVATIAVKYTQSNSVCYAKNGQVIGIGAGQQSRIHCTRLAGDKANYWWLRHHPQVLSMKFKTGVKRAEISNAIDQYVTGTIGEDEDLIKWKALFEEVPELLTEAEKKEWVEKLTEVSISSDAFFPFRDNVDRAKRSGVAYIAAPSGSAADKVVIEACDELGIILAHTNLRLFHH
# CCRF-CEM [2] = test: Cytotoxicity in the absence of hypoxanthine and presence of thymidine against CCRF-CEM cell line; format: functional, cell-based; settings: Homo sapiens
# How it was run: (§2)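 CCRF-CEM cells were grown in purine- and pyrimidine-free medium, with thymidine and/or hypoxanthine added or omitted as each line specifies. The cytotoxic potency was reported as an IC50 (µM).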
# CCRF-CEM [3] = test: Cytotoxicity in the absence of thymidine and hypoxanthine against CCRF-CEM cell line; format: functional, cell-based; settings: Homo sapiens; how it was run: as §2
# CCRF-CEM [4] = test: Cytotoxicity in the absence of thymidine and presence of hypoxanthine against CCRF-CEM cell line; format: functional, cell-based; settings: Homo sapiens; how it was run: as §2
# CCRF-CEM [5] = test: Cytotoxicity in the presence of thymidine and hypoxanthine against CCRF-CEM cell line; format: functional, cell-based; settings: Homo sapiens; how it was run: as §2
# [6] = molecular target: T2, Trifunctional purine biosynthetic protein adenosine-3 (Homo sapiens) (UniProt P22102); test: In vitro inhibitory activity against Glycinamide ribonucleotide transformylase (GAR Tfase) after 1 hr at 25 uM
# T2 sequence (whole entry): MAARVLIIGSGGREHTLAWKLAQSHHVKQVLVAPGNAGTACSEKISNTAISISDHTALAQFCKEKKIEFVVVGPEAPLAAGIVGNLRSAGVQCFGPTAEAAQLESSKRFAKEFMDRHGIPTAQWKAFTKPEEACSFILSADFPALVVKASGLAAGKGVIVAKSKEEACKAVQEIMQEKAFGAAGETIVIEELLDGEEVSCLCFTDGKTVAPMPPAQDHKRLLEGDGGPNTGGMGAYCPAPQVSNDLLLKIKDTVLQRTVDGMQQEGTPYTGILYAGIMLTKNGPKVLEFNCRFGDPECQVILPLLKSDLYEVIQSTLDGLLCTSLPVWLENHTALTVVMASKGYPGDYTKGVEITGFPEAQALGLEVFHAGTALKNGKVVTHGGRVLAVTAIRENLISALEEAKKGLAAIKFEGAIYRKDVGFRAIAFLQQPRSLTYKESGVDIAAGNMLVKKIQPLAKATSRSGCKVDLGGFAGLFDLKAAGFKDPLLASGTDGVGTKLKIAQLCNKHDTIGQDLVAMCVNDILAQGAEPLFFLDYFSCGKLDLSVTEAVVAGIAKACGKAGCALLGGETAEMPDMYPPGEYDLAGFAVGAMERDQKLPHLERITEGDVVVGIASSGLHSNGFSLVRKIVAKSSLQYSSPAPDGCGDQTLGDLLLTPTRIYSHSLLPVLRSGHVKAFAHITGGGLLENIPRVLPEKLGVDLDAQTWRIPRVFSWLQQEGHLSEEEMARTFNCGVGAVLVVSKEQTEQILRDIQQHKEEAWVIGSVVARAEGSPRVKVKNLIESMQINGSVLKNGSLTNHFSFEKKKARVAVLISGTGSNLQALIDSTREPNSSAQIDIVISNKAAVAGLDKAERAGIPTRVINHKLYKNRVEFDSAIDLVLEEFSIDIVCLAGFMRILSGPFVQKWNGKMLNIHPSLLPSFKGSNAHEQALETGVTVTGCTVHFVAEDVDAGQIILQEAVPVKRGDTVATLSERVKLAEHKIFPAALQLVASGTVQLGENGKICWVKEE
# [7] = molecular target: T2, Trifunctional purine biosynthetic protein adenosine-3 (Homo sapiens); test: In vitro inhibitory activity at 250 uM concentration against Glycinamide ribonucleotide transformylase (GAR Tfase) pre-incubation time (6 hr).
# [8] = molecular target: T2, Trifunctional purine biosynthetic protein adenosine-3 (Homo sapiens); test: In vitro inhibitory activity against Glycinamide ribonucleotide transformylase (GAR Tfase+GAR) pre-incubation of 6 hr at 250 uM concentration
# [9] = molecular target: T2, Trifunctional purine biosynthetic protein adenosine-3 (Homo sapiens); test: In vitro inhibitory activity against Glycinamide ribonucleotide transformylase (GAR Tfase) after 3 min at 25 uM; […]
# [10] = molecular target: T2, Trifunctional purine biosynthetic protein adenosine-3 (Homo sapiens); test: In vitro inhibitory activity against Glycinamide ribonucleotide transformylase (GAR Tfase+GAR) following 3 min pre-incubation at 250 uM concentration
# [11] = molecular target: T2, Trifunctional purine biosynthetic protein adenosine-3 (Homo sapiens); test: In vitro inhibitory activity against Glycinamide ribonucleotide transformylase (GAR Tfase) after 30 min at 25 uM; Not active
# [12] = molecular target: T2, Trifunctional purine biosynthetic protein adenosine-3 (Homo sapiens); test: In vitro inhibitory activity against Glycinamide ribonucleotide transformylase (GAR Tfase+GAR) following 30 min pre-incubation at 250 uM concentration
# [13] = molecular target: T2, Trifunctional purine biosynthetic protein adenosine-3 (Homo sapiens); test: In vitro inhibitory activity against Glycinamide ribonucleotide transformylase (GAR Tfase) following 3 min pre-incubation at 250 uM concentration
# [14] = molecular target: T2, Trifunctional purine biosynthetic protein adenosine-3 (Homo sapiens); test: In vitro activity against Glycinamide ribonucleotide transformylase (GAR Tfase) after 3 min at 25 uM
# [15] = molecular target: T2, Trifunctional purine biosynthetic protein adenosine-3 (Homo sapiens); test: In vitro activity against Glycinamide ribonucleotide transformylase (GAR Tfase) after 30 min at 25 uM
# [16] = molecular target: T1, Bifunctional purine biosynthesis protein ATIC; test: In vitro inhibitory activity against Aminoimidazole carboxamide ribonucleotide transformylase pre-incubed for 12 hr at 250 uM; how it was run: as §1
# Target sequence in this assay (P31939 whole entry, looked up): as the sequence (P31939 whole entry, looked up) above
# [17] = molecular target: T2, Trifunctional purine biosynthetic protein adenosine-3 (Homo sapiens); test: (§3) In vitro inhibitory activity against Glycinamide ribonucleotide transformylase (GAR Tfase) after 6 hr at 25 uM
# [18] = molecular target: T2, Trifunctional purine biosynthetic protein adenosine-3 (Homo sapiens); test: as §3; remark: listed apart in the source
# [19] = molecular target: T2, Trifunctional purine biosynthetic protein adenosine-3 (Homo sapiens); test: In vitro inhibitory activity against Glycinamide ribonucleotide transformylase (GAR Tfase) after 3 min at 25 uM
# [20] = molecular target: T2, Trifunctional purine biosynthetic protein adenosine-3 (Homo sapiens); test: In vitro inhibitory activity against Glycinamide ribonucleotide transformylase (GAR Tfase) after 30 min at 25 uM
# [21] = molecular target: T2, Trifunctional purine biosynthetic protein adenosine-3 (Homo sapiens); test: In vitro inhibitory activity against Glycinamide ribonucleotide transformylase (GAR Tfase) after 30 min at 250 uM; Not active
# [22] = molecular target: T2, Trifunctional purine biosynthetic protein adenosine-3 (Homo sapiens); test: In vitro inhibitory activity against Glycinamide ribonucleotide transformylase (GAR Tfase) after 6 hr at 250 uM; Not active
# [23] = molecular target: T2, Trifunctional purine biosynthetic protein adenosine-3 (Homo sapiens); test: In vitro inhibitory activity against Glycinamide ribonucleotide transformylase (GAR Tfase) after 3 min at 250 uM; Not active
# [24] = molecular target: T1, Bifunctional purine biosynthesis protein ATIC; test: In vitro inhibitory activity against Aminoimidazole carboxamide ribonucleotide transformylase; how it was run: as §1
# Target sequence in this assay (P31939 whole entry): as the sequence (P31939 whole entry, looked up) above
# [25] = molecular target: T2, Trifunctional purine biosynthetic protein adenosine-3 (Homo sapiens); test: In vitro inhibitory activity against Glycinamide ribonucleotide transformylase (GAR Tfase) after 7 hr at 250 uM
# [26] = molecular target: T2, Trifunctional purine biosynthetic protein adenosine-3 (Homo sapiens); test: In vitro inhibitory activity against Glycinamide ribonucleotide transformylase (GAR Tfase) after 1 hr at 25 uM; […]
SMILES,inhibition [1],IC50 (CCRF-CEM [2]) [µM],IC50 (CCRF-CEM [3]) [µM],IC50 (CCRF-CEM [4]) [µM],IC50 (CCRF-CEM [5]) [µM],inhibition [7] [%],inhibition [8] [%],inhibition [10] [%],inhibition [12] [%],inhibition [13] [%],inhibition [16] [%],further results
COC(=O)c1ccc(CN(CCCc2c(N)nc(N)nc2O)c2cc(F)cc(F)c2[N+](=O)[O-])cc1,inactive,> 100,> 100,> 100,> 100,0,6,25,12,6,,inhibition [6]: 39%; inhibition ([6]; in the assay text read “after 6 hr” for “after 1 hr”): 84%; inhibition [9]: inactive; inhibition [11]: inactive; % control activity remaining [14]: 78%; % control activity remaining [15]: 76%
COC(=O)c1ccc(CN(CCCc2c(N)nc(N)nc2O)c2ccc([N+](=O)[O-])c(F)c2F)cc1,,45,41,55,45,41,75,82,78,61,96,
COC(=O)c1ccc(CN(CCc2c(N)nc(N)nc2O)c2cc(F)cc(F)c2[N+](=O)[O-])cc1,inactive,91,> 100,> 100,> 100,0,30,32,29,16,,
Nc1nc(N)c(CCCNc2cc(F)c([N+](=O)[O-])cc2[N+](=O)[O-])c(O)n1,,1.1,1,1,1.2,39,2,100,75,76,64,inhibition [17]: 58%; inhibition [18]: 56%; inhibition [9]: inactive; inhibition [11]: inactive; inhibition [19]: 76%; inhibition [20]: 71%
COC(=O)c1ccc(CN(CCCc2c(N)nc(N)nc2O)c2cc(F)ccc2[N+](=O)[O-])cc1,inactive,43,45,55,30,0,8,75,44,70,,
Nc1nc(N)c(CCCNc2cc(F)c(F)cc2[N+](=O)[O-])c(O)n1,,> 100,97,97,97,63,,,,87,98,inhibition [21]: inactive; inhibition [22]: inactive; inhibition [23]: inactive
Nc1nc(O)c2cc(CN(Cc3ccc(F)c([N+](=O)[O-])c3)c3ccc(C(=O)NC(CCC(=O)O)C(=O)O)cc3)ccc2n1 (configuration not stated),,,,,,,,,,,,Ki [24]: 17 µM
Nc1nc2c(c(=O)[nH]1)C[C@@H](CCc1ccc(C(=O)N[C@@H](CCC(=O)O)C(=O)O)cc1)CN2 [LOMETREXOL],,0.07,0.13,> 100,> 100,,,,,,,
Nc1nc(N)c(CCCNc2cc(F)ccc2[N+](=O)[O-])c(O)n1,inactive,> 100,> 100,> 100,> 100,,,,,86,,inhibition [21]: inactive; inhibition [22]: inactive; inhibition [25]: 64%; inhibition [23]: inactive
Nc1nc(N)c(CCCNc2cc(F)cc(F)c2[N+](=O)[O-])c(O)n1,inactive,97,97,97,94,53,,,,80,,inhibition [21]: inactive; inhibition [22]: inactive; inhibition [23]: inactive
COC(=O)c1ccc(CN(CCCc2c(N)nc(N)nc2O)c2cc(F)c([N+](=O)[O-])cc2[N+](=O)[O-])cc1,,3.9,2.5,4.3,3.5,0,0,64,22,46,77,inhibition [6]: 2%; % control activity remaining [18]: 65%; inhibition [9]: inactive; inhibition [20]: 83%; % control activity remaining [14]: 83%; % control activity remaining [15]: 77%
COC(=O)c1ccc(CN(CCc2c(N)nc(N)nc2O)c2cc(F)ccc2[N+](=O)[O-])cc1,,66,72,72,72,12,47,81,62,78,94,
COC(=O)c1ccc(CN(CCc2c(N)nc(N)nc2O)c2cc(F)c(F)cc2[N+](=O)[O-])cc1,inactive,13,12,11,11,2,22,35,31,17,,
COC(=O)c1ccc(CN(CCCc2c(N)nc(N)nc2O)c2cc(F)c(F)cc2[N+](=O)[O-])cc1,,55,59,66,53,0,14,68,54,44,94,
Nc1nc2ccc(CN(Cc3ccc([N+](=O)[O-])c(F)c3)c3ccc(C(=O)NC(CCC(=O)O)C(=O)O)cc3)cc2c(=O)[nH]1 (configuration not stated),,,,,,,,,,,,Ki [24]: 52 µM
COC(=O)c1ccc(CN(CCc2c(N)nc(N)nc2O)c2cc(F)c([N+](=O)[O-])cc2[N+](=O)[O-])cc1,,1.9,1.3,1.7,1.1,2,27,66,54,47,75,
Nc1nc(N)c(CCNc2cc(F)c(F)cc2[N+](=O)[O-])c(O)n1,inactive,43,55,37,58,,,,,,,inhibition [26]: inactive; inhibition [21]: inactive; inhibition [23]: inactive
COC(=O)c1ccc(CN(CCc2c(N)nc(N)nc2O)c2ccc([N+](=O)[O-])c(F)c2F)cc1,,61,48,36,67,30,67,79,85,68,73,

# From ChEMBL document CHEMBL1133492, “Design, synthesis, and biological evaluation of fluoronitrophenyl substituted folate analogues as potential inhibitors of GAR transformylase and AICAR transformylase” (Bioorg Med Chem Lett, 2000)
